# This is one part of a sample in which hits are shown more often than they occur.
# H69AR growth 86K = growth inhibitors of human H69AR lung tumor cells | H69AR lung tumor viability, ATP luminescence, 72 h; active compounds read low | viability, % at 10 µM | actives 6% (n = 85,000) | AID 598;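 active = viability at or below 40%; inactive = viability above 40%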;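 also: multidrug resistant small cell line overexpressing MRP-1 efflux transporter; 100% = mean luminescence of untreated control wells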
# HCT116 bCat-KO = beta-catenin-lacking colon tumor cell growth suppression; HCT116 beta-catenin knockout viability, CellTiter-Glo, 60 h; active compounds read low; actives 1.5% (n = 140,000); viability, % at 10 µM;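 active = viability at or under a set limit, the compound median less 4 SD, cut at about 6% in these data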;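 also: 0% = Hyamine 1622 control at 20 µM and 100% = untreated cell control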
# HCT116 PTEN-null = growth suppressors of cells with PTEN tumor suppressor deletion. viability, % at 10 µM. actives 1.2% (n = 140,000). HCT116 PTEN-null viability, CellTiter-Glo, 60 h; active compounds read low;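 active = viability at or below a set limit, 4 SD under the median of all tested compounds, cut at about 3.7% in these data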;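 also: PTEN knockout HCT116 line with beta catenin targeted HCT116 as companion control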
# Fibroblast inh = blocks proliferation of human lung fibroblasts; LL 47 human lung fibroblast viability, ATP luminescence; active compounds read low; viability, % at 10 µM; actives 1.1% (n = 85,000); AID 719;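 active = viability at or below 50% in the single dose screen; inactive = viability above 50%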;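 also: compound exposure lasted 72 h before the ATP readout; 100% = median luminescence of untreated cell-only wells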
#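 Material: human lung fibroblast line LL 47, low passage; Evaluation: viability percentage against median untreated-cell control; Buffer or medium: 15% FBS in IMEM; Incubation: 72 h compound exposure at 37 °C after overnight plating; Dosing: 0.1% DMSO in all compound wells; Measured by: CellTiter-Glo luminescence.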
# HUVEC inhibit = blocks proliferation of human endothelial cells; viability, % at 10 µM (by protocol); HUVEC proliferation, CellTiter-Glo luminescence, 72 h; active compounds read low; actives 1.1% (n = 86,000);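 active = viability at or below 30%; inactive = viability above 30%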;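 also: 100% = median luminescence of DMSO-only cell control wells on each plate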
# * hit, by the source's call; nt = no result given.
SMILES,H69AR growth 86K,HCT116 bCat-KO,HCT116 PTEN-null,Fibroblast inh,HUVEC inhibit
CCN1CCN(C2=C(Cl)C(=O)N(Cc3ccccc3)C2=O)CC1,47.4,76.9,87.7,95.0,93.5
C=CCNC(=O)c1c(N)n(-c2ccc3c(c2)OCO3)c2nc3ccccc3nc12,12.7*,65.4,38.4,30.7*,37.0
O=C(Oc1cccc2cccnc12)c1ccc2c(c1)OCCO2,29.1*,4.8*,2.5*,3.2*,99.6
COC(=O)Nc1nc2ccc(C(=O)c3ccccc3)cc2[nH]1,32.9*,nt,nt,50.0,36.9
Cc1c(CCOC(=O)CC23CC4CC(CC(C4)C2)C3)sc[n+]1CC(=O)c1ccc(Br)cc1,1.3*,4.8*,7.5,26.4*,2.2*
Cc1ccc(-n2nnnc2C(Cl)c2nnnn2-c2ccc(C)cc2)cc1,nt,1.6*,1.1*,nt,nt
COc1ccc(C2Oc3ccccc3C3=C2C(c2cccs2)n2ncnc2N3)cc1 (centres undefined),18.1*,40.3,22.4,46.0*,58.1
Cn1c(=O)n(CCc2ccccc2)c(=O)c2c1nc1n2CCCN1Cc1ccccc1,26.9*,51.8,34.6,82.8,71.2
Clc1ccc2nnnc(-c3ccccc3)c2c1,nt,3.7*,3.1*,nt,nt
Clc1ccccc1CSc1nnc(-c2cccnc2)n1Cc1ccco1,80.2,78.5,88.2,97.7,102.1
O=C(CSc1nc(-c2ccc(Cl)cc2)cs1)Nc1cccc([N+](=O)[O-])c1,nt,68.9,63.8,nt,nt
Cc1cccc(S(=O)(=O)c2c(N)n(/N=C/c3ccccc3)c3nc4ccccc4nc23)c1,43.8,52.9,52.8,93.0,98.8
COc1ccccc1-c1cc(C(F)(F)F)nc(S(=O)(=O)CCCC(=O)O)n1,52.1,72.7,80.3,90.9,95.5
COc1ccc2cc3c(N)nn(C(=O)Cc4ccccc4OC)c3nc2c1,46.3,19.8,16.6,68.0,28.0*
COc1cccc(CNc2ccc(N3CCC(C)CC3)cc2)c1OC,13.7*,58.9,73.9,99.0,92.6
O=[N+]([O-])c1c(NCCCO)cc(SCc2ccco2)c2nonc12,nt,10.0,58.3,nt,nt
Cc1cc(C(F)(F)F)n2nc(C)c(-c3ccc(Cl)cc3)c2n1,nt,88.0,97.9,nt,nt
OC(CNCCC1C=Nc2ccccc21)Cn1c2ccc(Cl)cc2c2cc(Cl)ccc21 (centres undefined),nt,1.2*,1.5*,nt,nt
Cc1ccc(COc2ccc(/C=N/O)cc2)cc1,nt,105.8,98.1,nt,nt
CCOC(=O)/C=c1\s/c(=C\c2c(OCC)ccc3ccccc23)c(=O)n1CC(=O)NCC1CCCO1 (centres undefined),30.1*,68.0,64.3,88.8,77.9
COc1ccccc1C(=O)N1CCN(c2cccc(Cl)c2)CC1,58.4,11.3,12.3,46.4*,50.3
O=C(CSc1nnnn1-c1cccc2c1CCCC2)N1CCCCC1,39.9*,92.8,80.7,96.2,86.7
CN(C(=O)COc1ccccc1C(=O)NCCOc1ccccc1)c1ccccc1,nt,3.5*,3.5*,nt,nt
COc1ccc(C2C(C(=O)O)CCC(=O)N2c2ccc(OC)cc2)cc1 (centres undefined),96.3,94.8,107.3,93.3,95.7
CCCCN(CC)c1nc(N)c(C#N)c(CC#N)c1C#N,88.9,85.9,83.3,96.5,77.6
SMILES,H69AR growth 86K,HCT116 bCat-KO,HCT116 PTEN-null,Fibroblast inh,HUVEC inhibit
CCCCn1c(N)c(-c2nc3ccccc3o2)c2c([N+](=O)[O-])nn(C)c(=O)c21,nt,83.3,91.6,nt,nt
Cc1ccc(C)c(C(C)NC(=O)C2C3CCC(O3)C2C(=O)O)c1 (centres undefined),22.8*,88.5,92.8,105.2,29.4*
N#Cc1ccccc1Cn1c(=O)n(CCCC(=O)NCc2ccc3c(c2)OCO3)c(=O)c2ccccc21,39.9*,63.9,72.6,68.6,59.5
COc1ccc2nc(SCC(=O)Nc3ccc(S(=O)(=O)N4CCCC4)cc3)c(C#N)cc2c1,6.0*,72.6,77.5,100.1,90.6
O=C(c1cccn2c(=O)c3cc(Br)ccc3nc12)N1CCN(c2ccccn2)CC1,105.7,82.2,92.3,98.5,84.1
Cc1cc(NC(=O)CSc2nc(C3CCCCC3)nc3ccccc23)no1,19.6*,82.5,84.6,81.8,100.3
Cc1cc(C(=O)CN2C(=O)NC(c3ccccc3)(c3ccccc3)C2=O)c(C)n1Cc1ccco1,94.3,65.4,68.1,100.5,96.9
Cc1[nH]c2ccccc2c1/C=N/Nc1ccc([N+](=O)[O-])cc1S(=O)(=O)Nc1ccc(Cl)cc1,nt,57.4,43.1,nt,nt

# Assay outcomes (PubChem BioAssay)
